From PubChem BioAssay
HDAC3 inh – blocks human histone deacetylase 3 | O15379 | recombinant HDAC3, fluorogenic peptide/trypsin coupled, fluorescence | inhibition, % at 8.3 µM | 320,000 tested, 0.15% active | AID 2718; in the data active means inhibition above about 26%, passing the limit was not always enough; inconclusive means no clear call, values can overlap the other calls
T cell modulator – modulates CD8 T cell binding to vesicles; response (vesicle binding), % at 7 µM; 330,000 tested, 0.068% active; 2C CD8+ T cell-vesicle binding, flow cytometry; stronger effect = lower value;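 active means response, share of CD8 T cells binding vesicles, and their 90th percentile fluorescence all below set limits, cut at about 80% in these data, passing the limit was not always enough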;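 further: values below 100% mean blocked vesicle binding to the CD8+ T cells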
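System: murine 2C transgenic CD8+ T lymphocytes; also added: QL9-loaded Drosophila micro-vesicles; times: binding 1.5 h at 37 °C; measured by: flow cytometry, PE anti-B7-1 (FL2) versus Alexa647 anti-CD8 (FL8), PFA-fixed; control set: Peptide-free naked vesicles (low) and QL9 vesicles with 0.7% DMSO vehicle (high)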
DSG3 Ab inh – human desmoglein-3 autoantibody binding inhibition | DSG3-coupled beads, scFv-anti-DSG3-GFP binding, flow cytometry; stronger effect = lower value | 310,000 tested, 0.48% active | binding (percent of control), % at 10 µM | P32926;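 active means binding more than 3 SD below its plate's average and above zero; inconclusive means below that plate limit but binding exactly zero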;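 further: hits lower antibody fragment binding to DSG3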
LANA-H2A inh – blocks KSHV LANA binding to histone H2A/H2B. cell-free LANA-H2A/H2B peptide, fluorescence polarization. inhibition, % (no concentration beside the values). 320,000 tested, 0.6% active; in the data active means inhibition mostly above about 10%, no sharp cut-off; inactive means mostly below about 6.7%
Target sequence (Q9QR71 whole entry, looked up): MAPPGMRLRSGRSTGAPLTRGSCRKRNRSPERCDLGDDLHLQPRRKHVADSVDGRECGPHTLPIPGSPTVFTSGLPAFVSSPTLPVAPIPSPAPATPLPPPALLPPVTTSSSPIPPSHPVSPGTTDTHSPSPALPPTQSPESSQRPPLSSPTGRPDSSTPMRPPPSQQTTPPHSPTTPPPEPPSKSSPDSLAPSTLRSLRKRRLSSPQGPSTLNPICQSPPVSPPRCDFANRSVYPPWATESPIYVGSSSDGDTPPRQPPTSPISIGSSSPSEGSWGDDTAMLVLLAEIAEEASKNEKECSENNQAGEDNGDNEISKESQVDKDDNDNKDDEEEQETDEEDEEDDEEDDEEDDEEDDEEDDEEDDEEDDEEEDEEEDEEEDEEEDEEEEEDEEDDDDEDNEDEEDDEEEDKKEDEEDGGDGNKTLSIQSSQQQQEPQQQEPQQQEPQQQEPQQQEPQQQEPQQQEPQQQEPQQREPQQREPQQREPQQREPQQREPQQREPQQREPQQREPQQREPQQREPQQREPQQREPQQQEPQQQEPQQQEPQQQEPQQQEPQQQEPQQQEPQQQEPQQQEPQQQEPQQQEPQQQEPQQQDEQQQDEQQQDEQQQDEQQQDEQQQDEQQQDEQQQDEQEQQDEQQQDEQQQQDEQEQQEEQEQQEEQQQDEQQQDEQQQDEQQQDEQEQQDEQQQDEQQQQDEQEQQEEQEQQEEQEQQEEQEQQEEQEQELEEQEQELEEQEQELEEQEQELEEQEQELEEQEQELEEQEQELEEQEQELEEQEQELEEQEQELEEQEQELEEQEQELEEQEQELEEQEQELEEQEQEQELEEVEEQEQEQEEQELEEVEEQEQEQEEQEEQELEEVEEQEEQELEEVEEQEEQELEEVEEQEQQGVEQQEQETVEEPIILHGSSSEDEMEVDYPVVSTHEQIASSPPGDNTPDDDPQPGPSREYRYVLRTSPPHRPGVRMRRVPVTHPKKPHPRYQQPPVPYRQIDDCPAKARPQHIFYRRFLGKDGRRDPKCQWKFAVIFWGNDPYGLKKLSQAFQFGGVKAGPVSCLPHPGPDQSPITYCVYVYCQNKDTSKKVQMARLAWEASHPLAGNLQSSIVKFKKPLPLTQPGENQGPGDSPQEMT
Arrestin-AP2 inh – blocks beta-arrestin peptide binding to AP2 adaptin; FITC-arrestin peptide / GST-AP2 beads, flow cytometry; AP2 beta2 appendage carries R879A mutation; inhibition, % at 10 µM; 340,000 tested, 0.31% active;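 active means inhibition above a set limit, near 3 SD of compounds lacking own fluorescence, cut at about 54% in these data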;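 further: plate controls were DMSO wells for no effect and 5 µM unlabelled arrestin peptide for full effect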
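test system = AP2 appendage R879A on GSH beads | buffer or medium = PBS plus Tween 20 (0.05%) and BSA (0.1%) | incubation = 12 min plus 1 h, RT | detection = bead flow cytometry, FITC channel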
* hit, by the source's call; i = inactive; u = inconclusive; x = no result given; + = active, no number; ! = a repeat was not active. Compounds with a hit are over-represented: about 1.5% of the library has one in this group of screens.

SMILES	HDAC3 inh	T cell modulator	DSG3 Ab inh	LANA-H2A inh	Arrestin-AP2 inh
CCOc1ccc(S(=O)(=O)NCCC(=O)NCC2(N3CCCCC3)CCCCC2)cc1	-4	i	109	168*	15
CC(C)CCNC(=O)CCc1nnc2n(CCCOC(C)C)c(=O)c3ccccc3n12	-2	168	u	1	-2
Cc1ccc(OCc2nnc(SCC(=O)CC(=O)Nc3ccccc3)o2)cc1	10	208	102	17*	-3
c1cnc2c(c1)ccc1cccnc12	3	255	98	21*!	-4
O=C(O)c1ccc(-c2ccc(/C=N/Nc3ccc([N+](=O)[O-])cc3)o2)cc1	-4	252	6.2*	-1	11
N#Cc1ccc(CN2C=NS(=O)(=O)c3ccccc32)cc1	-6	281	99	-2	35
CC(C)NC(=O)CSc1ccccc1C(=O)N1CCN(S(=O)(=O)Cc2ccccc2)CC1	x	x	99	x	25
CN(NC1OC(=O)c2ccccc21)c1ccc(Cl)cc1[N+](=O)[O-] (stereo not drawn)	12	i	x	-1	6
C[n+]1ccccc1/C=N/O	-5	102	96	18*!	0
O=C1c2ccc(-c3ccc(F)cc3OCc3ccccc3)cc2S(=O)(=O)c2cccc(C(=O)N3CCN(c4ncc(Br)cn4)CC3)c21	0	158	89*	5	3
CC(NC(=O)CNC(=O)C1O[C@@H]2OC(C)(C)O[C@@H]2[C@H]2OC(C)(C)O[C@@H]12)C(=O)O (stereo partly drawn)	-14	169	99	2	6
Cc1cc(C)nc(SC2CC(=O)N(c3ccc(Cl)cc3)C2=O)n1 (stereo not drawn)	-6	210	116	1	-9
CCOc1ccc(C(=O)NNC(=O)CCNC(=O)c2ccco2)cc1OC	-8	i	97	-3	-4
COC(=O)c1ccc(C2NC(=S)N(c3ccccc3)C(C)=C2C(=O)Nc2ccccc2OC)cc1 (stereo not drawn)	10	378	-8.8*	2	-3
NC(=O)NC(CC(=O)NCCCc1ccccc1)c1ccccc1Cl (stereo not drawn)	2	291	105	4	-23
Cc1ccc(S(=O)(=O)n2cnc3ccccc32)cc1[N+](=O)[O-]	-12	872	93	4	-2
O=C(CCCN1C(=O)/C(=C\c2cccc(Br)c2)SC1=S)Nc1cccnc1	-6	131	102	19*	-5
NS(=O)(=O)c1ccc(-c2ccc(/C=N/NC(=O)c3ccc([N+](=O)[O-])cc3)o2)cc1	0	314	75*	0	9
C=CCNC(=O)CN1C(=O)CSc2ccc(S(=O)(=O)N3CCOCC3)cc21	x	x	106	x	x
Cc1ccc2c(c1)C(=O)N1[C@H]3c4cc(C)ccc4OC[C@@H]3[C@H](c3ccccc3)[C@]1(C)C(=O)N2	7	227	99	104*	x
O=C(Nc1nc2c(s1)CCCC2)C1COc2ccccc2O1 (stereo not drawn)	5	38*	97	-3	16
COC(=O)[C@@H](Cc1c[nH]c2ccccc12)NCc1ccc(B(O)O)cc1	x	x	113	x	0
CO/N=C(/COc1ccc(F)cc1)c1ccc(OC)cc1	8	244	72*	-2	0
COc1cc(NC(=O)n2ncc3cc(Cl)ccc32)cc(OC)c1	6	448	86	6	6
COc1cccc(CNC(=O)CC(NC(=O)c2ccccc2)c2ccccc2)c1 (stereo not drawn)	4	247	109	32*	20
SMILES	HDAC3 inh	T cell modulator	DSG3 Ab inh	LANA-H2A inh	Arrestin-AP2 inh
Cc1ccc(N(CC(=O)Nc2cc(Cl)ccc2Oc2ccccc2)S(C)(=O)=O)cc1C	27*	127	x	-4	-7
O=C(CSc1cccc[n+]1[O-])Nc1ccccc1C(F)(F)F	-5	438	96	-3	2
C/C(=N\NC(=O)Cn1cc([N+](=O)[O-])cn1)c1ccco1	-5	0.0*	110	-6	5
Cc1nc2sc3c(=O)[nH]nnc3c2c(C)c1Br	10	145	91	-1	11
COc1ccc(Cl)cc1C(=O)NNC(=O)c1cccc([N+](=O)[O-])c1	-4	186	94	156*	30
Clc1ccc(SCCCCN2CCNCC2)cc1	5	151	107	1	0
COc1ccc(NC(=O)CSc2nc3sc(C)cc3c(=O)n2C)c(OC)c1	-1	468	94	16*	-7
CCOc1cccc(C(=O)Nc2ccc(N3CCN(S(C)(=O)=O)CC3)cc2)c1	4	465	-22*	-2	13
CCc1ccc(-c2cc(C(=O)Nc3ccc(S(=O)(=O)NC(C)=O)cc3)c3ccccc3n2)cc1	6	318	63*	-1	-3
O=C(NO)c1ccc(OC(F)F)cc1	73*	65	97	6	-4
O=C(COC(=O)CN1C(=O)c2ccccc2C1=O)Nc1ccccc1C(F)(F)F	x	x	84*	x	x
COc1ccc(C(C(=O)NC(C)(C)C)N(CCC(C)C)C(=O)CCC(=O)Nc2cc(C)on2)cc1 (stereo not drawn)	15	294	99	19*	6
Cc1cccc(C)c1NC(=O)CN(C)CC(=O)c1c(N)n(Cc2ccccc2)c(=O)n(C)c1=O	1	419	105	1	39
CN(CCOc1ccccc1)C(=O)C1CCC(=O)N(CCN2CCOCC2)C1 (stereo not drawn)	-1	269	113	8	19
CN(CC(=O)NC(=O)NCc1ccccc1)CC(=O)Nc1ccc(Cl)c(Cl)c1	12	321	105	-2	-3
CCN(CC)CC(O)CNc1ccnc2c(Cl)ccc(Cl)c12 (stereo not drawn)	x	x	99	x	0
COc1ccc(Cl)cc1NC(=O)c1cc(-c2ccccc2O)n[nH]1	-2	393	97	16*	-6
CC(=O)N1CCN(c2ccc(NC(=O)C(c3ccccc3)c3ccccc3)cc2)CC1	-11	294	38*	-6	-12
Cc1ccc(OCC(=O)Nc2nnc(S(=O)(=O)N3CCC(C)CC3)s2)cc1	0	395	74*	-6	7
Cc1ccc(C)c(OCCC(=O)OCC(=O)NCCc2ccc(S(N)(=O)=O)cc2)c1	-1	323	104	2	-8
O=C(NC1CCCCC1)C(c1ccc(O)cc1)N(CC1CCCO1)C(=O)C1COc2ccccc2O1 (stereo not drawn)	3	698	78*	2	-1
CCS(=O)(=O)C1=NN2C(=N)/C(=C\c3ccc(OC(=O)c4ccco4)cc3)C(=O)N=C2S1	6	234	100	1	-1
O=C(O)c1c(Cl)cccc1Cl	-1	498	101	+	3
O=C(O)C(c1ccccc1)C1(O)CCC1 (stereo not drawn)	x	x	95	x	15
Nc1ccc2nc(SCc3ccccc3F)sc2c1	15	568	105	1	-19
COc1ccc(C(=O)NC2CC2)cc1OC1CCN(Cc2ccc(F)c(F)c2)CC1	-4	250	93	2	-6
